Measured values from ChEMBL document CHEMBL1132157 (J Med Chem, 1999).

Tests used:
[1] = target: 5-hydroxytryptamine receptor 1B (Homo sapiens, UniProt P28222); test: Displacement of [3H]5-HT binding to cloned 5-hydroxytryptamine 1B receptor stably expressed in CHO cells; type: cell-based
Procedure, shortened: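 Membranes from thawed CHO cells with human 5-HT1B or 5-HT1D, washed in 50 mM Tris-HCl pH 7.7, preincubated 10 min at 37 °C to remove endogenous 5-HT. Buffer holds 0.1% ascorbate, 10 μM pargyline and 4 mM CaCl2. Uses 2.0 nM [3H]5-HT, 30 min at 37 °C; 10 μM 5-HT defines nonspecific binding. Filtration; IC50 by nonlinear regression; duplicates, 2–5 occasions.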

[2] = target: T1, 5-hydroxytryptamine receptor 1A (Homo sapiens, UniProt P08908); test: Compound was tested for the displacement of [3H]5-HT binding to cloned 5-hydroxytryptamine 1A receptor stably expressed in CHO cells; type: cell-based
T1 sequence (P08908 whole entry): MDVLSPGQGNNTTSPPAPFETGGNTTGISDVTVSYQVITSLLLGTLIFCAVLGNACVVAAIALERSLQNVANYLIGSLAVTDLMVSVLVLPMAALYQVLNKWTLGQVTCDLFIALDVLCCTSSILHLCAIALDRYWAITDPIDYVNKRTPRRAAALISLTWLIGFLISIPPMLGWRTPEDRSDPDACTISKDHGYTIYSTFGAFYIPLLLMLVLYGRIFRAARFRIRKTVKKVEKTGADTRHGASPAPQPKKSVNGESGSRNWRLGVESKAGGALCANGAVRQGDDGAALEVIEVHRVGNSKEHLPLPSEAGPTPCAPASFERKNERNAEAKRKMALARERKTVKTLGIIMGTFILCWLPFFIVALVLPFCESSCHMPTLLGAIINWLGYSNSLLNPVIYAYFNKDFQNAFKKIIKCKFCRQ

[3] = target: 5-hydroxytryptamine receptor 1D (Homo sapiens, UniProt P28221); test: Agonist-induced [35S]- GTPgammaS binding in CHO cells stably transfected with 5-hydroxytryptamine 1D receptor; type: cell-based
Procedure, shortened: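 Membranes from thawed CHO cells with human 5-HT1D, prepared in ice-cold 20 mM Hepes/EDTA at pH 7.4, spun at 40000g. Assay buffer: 100 mM NaCl, 10 mM MgCl2, 0.1% ascorbate, 10 μM pargyline. GDP 100 μM plus drug, 20 min at 30 °C, then ice 15 min. Then 100 pM [35S]GTPγS, 30 min at 30 °C, filtration. Emax is taken as % of maximal 5-HT response; duplicates, 2–5 occasions.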

[4] = target: 5-hydroxytryptamine receptor 2A (Homo sapiens, UniProt P28223); test: Compound was tested for the displacement of [3H]5-HT binding to cloned human 5-hydroxytryptamine 2A receptor stably expressed in CHO cells; type: cell-based
[5] = Ratio of IC50 for human 5-HT1B to human 5-HT1D receptors
[6] = target: 5-hydroxytryptamine receptor 5A (Homo sapiens, UniProt P47898); test: Compound was tested for the displacement of [3H]5-HT binding to cloned human 5-hydroxytryptamine 5A receptor stably expressed in CHO cells; type: cell-based
[7] = target: 5-hydroxytryptamine receptor 6 (Rattus norvegicus, UniProt P31388); test: Compound was tested for the displacement of [3H]5-HT binding to cloned rat 5-hydroxytryptamine 6 receptor stably expressed in CHO cells; type: cell-based
[8] = target: T2, 5-hydroxytryptamine receptor 1F (Homo sapiens, UniProt P30939); test: Compound was tested for the displacement of [3H]5-HT binding to cloned human 5-hydroxytryptamine 1F receptor stably expressed in CHO cells; type: cell-based
T2 sequence (P30939 whole entry): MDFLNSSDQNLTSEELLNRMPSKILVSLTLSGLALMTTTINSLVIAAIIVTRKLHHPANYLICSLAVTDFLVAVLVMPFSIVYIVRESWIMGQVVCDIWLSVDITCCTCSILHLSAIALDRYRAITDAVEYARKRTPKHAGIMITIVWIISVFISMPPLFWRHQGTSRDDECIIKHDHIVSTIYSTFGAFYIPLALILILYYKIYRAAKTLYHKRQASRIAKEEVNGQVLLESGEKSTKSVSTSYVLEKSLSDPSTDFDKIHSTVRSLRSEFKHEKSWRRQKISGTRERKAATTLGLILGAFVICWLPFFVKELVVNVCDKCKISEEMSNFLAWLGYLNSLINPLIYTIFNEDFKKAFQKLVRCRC

[9] = target: 5-hydroxytryptamine receptor 7 (Rattus norvegicus, UniProt P32305); test: Compound was tested for the displacement of [3H]5-HT binding to cloned rat 5-hydroxytryptamine 7 receptor stably expressed in CHO cells; type: cell-based
[10] = target: 5-hydroxytryptamine receptor 1E (Homo sapiens, UniProt P28566); test: Compound was tested for the displacement of [3H]5-HT binding to cloned human 5-hydroxytryptamine 1E receptor stably expressed in CHO cells; type: cell-based
5-hydroxytryptamine receptor 1E, sequence (P28566 whole entry): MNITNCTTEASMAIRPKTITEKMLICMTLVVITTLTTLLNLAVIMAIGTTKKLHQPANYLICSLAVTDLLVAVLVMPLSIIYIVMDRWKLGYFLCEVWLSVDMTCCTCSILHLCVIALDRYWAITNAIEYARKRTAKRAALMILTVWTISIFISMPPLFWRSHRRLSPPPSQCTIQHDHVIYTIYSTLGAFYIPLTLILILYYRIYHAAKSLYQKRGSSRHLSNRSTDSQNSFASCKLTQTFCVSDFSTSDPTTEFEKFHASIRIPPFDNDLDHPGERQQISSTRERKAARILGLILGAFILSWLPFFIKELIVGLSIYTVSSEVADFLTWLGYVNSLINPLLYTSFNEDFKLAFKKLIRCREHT

5-hydroxytryptamine receptor 5A, sequence (P47898 whole entry): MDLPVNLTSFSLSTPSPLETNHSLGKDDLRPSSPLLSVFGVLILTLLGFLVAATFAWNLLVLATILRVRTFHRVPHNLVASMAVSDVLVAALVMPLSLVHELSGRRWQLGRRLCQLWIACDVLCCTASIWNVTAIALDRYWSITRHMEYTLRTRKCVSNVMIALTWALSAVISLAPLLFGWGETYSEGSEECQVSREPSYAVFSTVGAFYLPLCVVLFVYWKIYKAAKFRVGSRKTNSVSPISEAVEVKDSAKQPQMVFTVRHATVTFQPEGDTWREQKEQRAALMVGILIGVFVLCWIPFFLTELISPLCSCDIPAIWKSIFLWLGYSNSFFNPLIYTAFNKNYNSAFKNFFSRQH
5-hydroxytryptamine receptor 2A, sequence (P28223 whole entry): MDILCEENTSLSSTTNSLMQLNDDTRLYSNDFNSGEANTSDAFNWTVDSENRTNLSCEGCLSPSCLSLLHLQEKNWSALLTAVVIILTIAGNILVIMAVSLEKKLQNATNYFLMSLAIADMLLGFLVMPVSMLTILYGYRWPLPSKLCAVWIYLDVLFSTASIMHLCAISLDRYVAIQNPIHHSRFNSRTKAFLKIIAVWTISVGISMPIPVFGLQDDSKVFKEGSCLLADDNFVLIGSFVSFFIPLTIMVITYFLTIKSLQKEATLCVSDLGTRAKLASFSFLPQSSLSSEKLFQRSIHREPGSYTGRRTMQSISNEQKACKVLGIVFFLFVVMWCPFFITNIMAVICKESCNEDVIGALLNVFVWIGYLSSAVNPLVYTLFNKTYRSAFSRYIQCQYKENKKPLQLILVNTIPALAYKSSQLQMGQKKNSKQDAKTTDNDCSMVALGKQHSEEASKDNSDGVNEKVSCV
5-hydroxytryptamine receptor 6, sequence (P31388 whole entry): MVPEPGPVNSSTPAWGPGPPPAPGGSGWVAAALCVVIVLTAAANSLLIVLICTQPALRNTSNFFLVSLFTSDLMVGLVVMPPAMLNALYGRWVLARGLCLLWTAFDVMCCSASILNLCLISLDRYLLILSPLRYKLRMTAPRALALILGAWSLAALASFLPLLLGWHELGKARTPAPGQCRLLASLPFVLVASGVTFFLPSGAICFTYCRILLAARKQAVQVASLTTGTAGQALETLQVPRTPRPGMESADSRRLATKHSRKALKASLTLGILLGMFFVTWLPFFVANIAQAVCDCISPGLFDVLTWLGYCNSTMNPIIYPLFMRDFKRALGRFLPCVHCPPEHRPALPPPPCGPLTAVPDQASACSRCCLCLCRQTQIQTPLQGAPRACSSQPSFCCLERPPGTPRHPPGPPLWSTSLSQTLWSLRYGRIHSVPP
5-hydroxytryptamine receptor 1D, sequence (P28221 whole entry): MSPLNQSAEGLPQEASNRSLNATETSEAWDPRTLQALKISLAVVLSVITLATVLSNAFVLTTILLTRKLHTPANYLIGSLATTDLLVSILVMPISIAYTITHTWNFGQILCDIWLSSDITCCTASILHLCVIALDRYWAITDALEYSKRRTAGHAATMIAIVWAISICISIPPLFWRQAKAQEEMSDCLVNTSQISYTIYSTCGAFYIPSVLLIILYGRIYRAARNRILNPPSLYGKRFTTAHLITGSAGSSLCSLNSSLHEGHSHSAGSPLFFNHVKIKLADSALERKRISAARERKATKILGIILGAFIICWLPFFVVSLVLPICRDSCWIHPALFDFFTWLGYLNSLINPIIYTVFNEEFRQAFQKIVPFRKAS
5-hydroxytryptamine receptor 1B, sequence (P28222 whole entry): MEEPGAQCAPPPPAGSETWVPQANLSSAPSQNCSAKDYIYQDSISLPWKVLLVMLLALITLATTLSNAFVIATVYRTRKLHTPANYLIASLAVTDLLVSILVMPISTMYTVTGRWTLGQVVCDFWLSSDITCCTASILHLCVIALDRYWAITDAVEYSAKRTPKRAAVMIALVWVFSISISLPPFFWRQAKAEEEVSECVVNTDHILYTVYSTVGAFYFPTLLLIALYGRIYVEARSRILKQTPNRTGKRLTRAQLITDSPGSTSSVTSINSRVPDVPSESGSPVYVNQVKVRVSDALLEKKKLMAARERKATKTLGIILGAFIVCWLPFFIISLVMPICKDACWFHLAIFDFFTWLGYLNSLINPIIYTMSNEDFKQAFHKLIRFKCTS
5-hydroxytryptamine receptor 7, sequence (P32305 whole entry): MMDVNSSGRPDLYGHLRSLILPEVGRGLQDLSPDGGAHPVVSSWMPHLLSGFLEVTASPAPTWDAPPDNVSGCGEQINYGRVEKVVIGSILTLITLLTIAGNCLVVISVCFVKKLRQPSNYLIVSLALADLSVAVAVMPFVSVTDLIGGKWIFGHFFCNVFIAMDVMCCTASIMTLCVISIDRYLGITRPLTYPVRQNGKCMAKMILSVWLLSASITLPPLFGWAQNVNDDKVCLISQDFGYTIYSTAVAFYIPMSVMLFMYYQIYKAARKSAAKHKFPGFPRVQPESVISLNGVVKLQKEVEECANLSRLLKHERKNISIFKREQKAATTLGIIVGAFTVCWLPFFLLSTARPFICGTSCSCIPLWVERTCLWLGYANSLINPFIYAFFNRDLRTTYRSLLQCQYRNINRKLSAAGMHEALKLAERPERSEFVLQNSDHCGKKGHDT

OC[C@H](NC1CCN(CCCc2c[nH]c3ccc(-n4cnnc4)cc23)CC1)c1ccc(F)cc1
IC50 [1]: 0.15 µM | IC50 [2]: 0.066 µM | EC50 [3]: 0.0008 µM | IC50 [4]: 1.1 µM | Selectivity [5]: 170 | IC50 [6]: > 10 µM | IC50 [7]: > 10 µM | IC50 [8]: > 10 µM | IC50 [9]: 0.54 µM | IC50 [10]: > 10 µM
